# In the library only some 4.6% were active in any assay of this set; here they are far more common.
# p97 ATPase inh: inhibitors of human p97 ATPase, primary screen, biochemical; Transitional endoplasmic reticulum ATPase (Homo sapiens), P55072; inhibition, % at 8 µM; recombinant p97 ATPase, Kinase-Glo ATP luminescence, 3 h; actives 0.42% (n = 220,000); in the data active = inhibition above about 15%;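 note: 0% = DMSO vehicle and 100% = wells lacking enzyme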
# Target sequence (P55072 whole entry, looked up): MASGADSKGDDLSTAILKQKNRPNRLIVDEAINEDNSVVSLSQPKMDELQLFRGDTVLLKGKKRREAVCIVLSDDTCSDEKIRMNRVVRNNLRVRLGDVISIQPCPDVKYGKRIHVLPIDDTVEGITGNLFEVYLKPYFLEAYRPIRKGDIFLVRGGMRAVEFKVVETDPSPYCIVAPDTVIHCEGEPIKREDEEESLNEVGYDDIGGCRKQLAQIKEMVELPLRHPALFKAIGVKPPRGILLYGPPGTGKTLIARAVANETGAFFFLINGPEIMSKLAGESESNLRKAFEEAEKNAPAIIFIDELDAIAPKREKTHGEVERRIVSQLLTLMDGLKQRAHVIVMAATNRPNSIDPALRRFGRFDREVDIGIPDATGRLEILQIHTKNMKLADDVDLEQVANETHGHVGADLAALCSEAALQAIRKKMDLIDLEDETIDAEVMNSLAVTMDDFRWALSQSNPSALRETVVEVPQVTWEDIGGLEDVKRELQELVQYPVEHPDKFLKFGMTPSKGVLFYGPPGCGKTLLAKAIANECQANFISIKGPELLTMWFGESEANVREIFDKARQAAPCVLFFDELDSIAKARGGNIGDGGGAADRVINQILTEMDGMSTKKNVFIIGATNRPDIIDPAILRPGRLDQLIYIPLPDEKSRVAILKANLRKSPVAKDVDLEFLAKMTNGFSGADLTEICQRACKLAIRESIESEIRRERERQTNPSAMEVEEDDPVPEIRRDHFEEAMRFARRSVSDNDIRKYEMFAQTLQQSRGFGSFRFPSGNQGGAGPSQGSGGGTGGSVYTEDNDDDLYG
# MDM2 E3 inh: MDM2-luciferase reporter signal enhancers, primary screen, MDM2 E3 ligase inhibitor project, cell-based, luminescence, 1536-well. E3 ubiquitin-protein ligase Mdm2 (Homo sapiens), Q00987. cell-based MDM2 ubiquitination luciferase reporter, 2 h; 0 = plate control, 100 = twice control, blank-subtracted. signal enhancement, % at 5 µM. actives 0.11% (n = 210,000);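 active = signal enhancement of 30% or more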;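 note: luminescence tracks abundance of the self-degrading MDM2-luciferase fusion protein; higher signal means inhibition of MDM2 E3 ligase activity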
#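 Assay system: stable mammalian line carrying autodegrading MDM2–luciferase fusion reporter; Input: 2000 cells in each well; Compound dosing: single-point 5 µM; Schedule: 2 h compound exposure at 37 °C; Signal: SteadyLite luciferase luminescence after 15 min room-temperature reagent incubation; Evaluation: % luminescence enhancement versus blank-corrected plate control mean; Benchmarks: plate controls and plate blanks.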
# APP 5'UTR act: activators of APP 5'UTR luciferase reporter, primary screen, SH-SY5Y cells; SH-SY5Y APP 5'UTR luciferase reporter, luminescence; zero percent = DMSO vehicle wells; activation, % at 2 µM; actives 1% (n = 190,000);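 active = activation above a set limit, based on mean plus 3 SD of controls, cut at about 140% in these data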
# Wee1 stabilizer: Wee1 degradation inhibitors, primary screen, cell-based, HeLa, Wee1K328M-luciferase, luminescence; Wee1-like protein kinase (Homo sapiens), P30291; actives 1.2% (n = 220,000); AID 1321, 2008; HeLa Luc-Wee1K328M stability; 100% = proteasome inhibitor MG132 effect; reporter increase, % at 5 µM;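 active = activation above the mean of all tested compounds plus 3 SD, set per screening run, cut at about 8.8% in these data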;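 note: cells exposed to compound for 20 h before luminescence read; 0% = DMSO alone and 100% = MG132 at 30 µM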
# NF-kB expr up: activators of NF-kB expression in neurons, primary screen, cell-based, HTS; fold change at 12.5 µM; actives 1.6% (n = 190,000); AID 1239, 2008; human neuronal cells, NF-kB reporter expression; stronger effect = higher value; in the data active = fold change above about 3.3
# STAT1 activator: STAT1 signaling activators, primary screen, cell-based, HTS, luciferase reporter; actives 2.6% (n = 200,000); NIH 3T3 STAT1-luciferase reporter, IFN-gamma, luminescence; 100% = IFN-gamma alone, no compound; activation (% of control), % at 5.5 µM;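 active = activation above the screen-wide mean activation plus 3 SD, cut at about 130% in these data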;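 note: raw ratio to IFN-gamma control signal so 100% means no change and 0% no light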
# Wee1 stab conf: Wee1 degradation inhibitors, confirmation, cell-based, HeLa, Wee1K328M-luciferase, luminescence, triplicate | shares compounds with Wee1 stabilizer | activation, % at 5 µM | HeLa Luc-Wee1K328M degradation; vehicle 0%, proteasome-blocked wells 100% | actives 4% (n = 1,100); in the data active = activation above about 8.9%
# An asterisk follows results filed as active; · = no result shown.
SMILES,p97 ATPase inh,MDM2 E3 inh,APP 5'UTR act,Wee1 stabilizer,NF-kB expr up,STAT1 activator,Wee1 stab conf
COc1ccc(OC)c2[nH]c(=O)c(CCNC(=O)CC(C)C)cc12,2,-4,3,11*,1,101,0
CCCCN1CNC(=S)N(CCc2ccccc2)C1,-2,2,-6,12*,1.1,102,3
CCN(CC)C(=O)c1c(-c2ccccc2)oc2ccc(OC)cc12,-6,-10,11,17*,1.1,101,0
CC(C)=CCc1c(O)ccc2c1OC(c1ccc(O)c(O)c1)CC2=O (centres undefined),13,-19,-32,33*,0.63,101,2
CC1=C(C(=O)OCC2CCCO2)C(c2ccc(Cl)cc2)NC(=O)N1 (centres undefined),2,-5,8,12*,1.3,94,1
COC(=O)c1c(NC(=O)c2ccc(C)cc2)csc1C,0,-16,·,13*,·,·,4
CCn1c(CSc2nc(C)cc(C)n2)nnc1SCC(=O)N1CCCc2ccccc21,-3,-24,-4,14*,1,106,1
N#Cc1cccc(NC(=O)COC(=O)CCc2nc3ccccc3c(=O)[nH]2)c1,4,-7,7,0,1.2,103,·
CCCCCCCCCn1c2c(c(=N)c3c1CCC3)CCCC2,-4,-39,-2,11*,2.3,52,0
CC1CCCN(CC(O)COC(c2ccccc2)c2ccccc2)C1 (centres undefined),-5,-4,7,12*,1.2,84,-1
O=C(OCC(=O)c1ccccc1Cl)c1cnccn1,4,-61,-1,12*,1.1,93,-6
CCCC(=O)Nc1ccc(C(=O)n2ccc(C)n2)cc1,-4,6,16,-3,1.2,97,·
CN(Cc1nc(Cc2cccc(C(F)(F)F)c2)no1)C1CC(C)(C)NC(C)(C)C1,-2,-4,-13,-2,1,103,·
O=c1c(Cl)c(N2CCCCC2)cnn1-c1nc2ccccc2[nH]1,-46,-17,97,-3,0.44,35,·
Cc1cc(C2=NNC(=NC3CC3)SC2)c(C)n1-c1ccccc1,2,-81,-76,-3,0.13,17,·
CC(=O)c1ccc(NC(=S)NCCc2ccc(S(N)(=O)=O)cc2)cc1,3,1,10,27*,1.3,117,2
CC(C)(C)NC(=O)/C(=C/c1ccccc1F)NC(=O)c1ccc([N+](=O)[O-])cc1,4,-11,-11,15*,1.3,100,2
CC(c1ccon1)N(C)C(=O)CCc1nnc(C2(c3ccc(Cl)cc3)CCC2)o1 (centres undefined),4,-7,16,-1,2.2,118,·
CN(C)C(=O)N(CCCN1CCOCC1)Cc1cccc2ccccc12,0,-46,·,-2,·,·,·
COc1ccc(C2=Nc3cccc4cccc(c34)N2)cc1,1,-6,1,0,0.9,95,·
O=C(C[n+]1ccc(C(=O)N/N=C/c2ccc(Cl)cc2Cl)cc1)c1ccccc1,-5,-10,-13,13*,1.2,99,-6
CC(C)(C)C(=O)n1nc(-c2ccccc2)oc1=O,7,5,20,2,0.98,103,·
O=C(CNC(=O)c1ccncc1)N/N=C/c1ccc(O)cc1O,6,-14,·,13*,·,·,2
COC(=O)c1ccc(NC(=O)CNC(=O)C2CCCCC2)cc1,-5,-23,-11,-2,1.5,91,·
COC(=O)c1ccc(COc2ccc(/C=N/Nc3cccc(C(=O)O)c3)cc2)cc1,2,-10,·,0,·,·,·
SMILES,p97 ATPase inh,MDM2 E3 inh,APP 5'UTR act,Wee1 stabilizer,NF-kB expr up,STAT1 activator,Wee1 stab conf
O=C(CC(=O)c1ccccc1O)c1ccc(F)cc1,2,-4,30,0,1.1,114,·
COc1cccc(C2=CC(c3cccc(OC)c3OC)n3nnnc3N2)c1 (centres undefined),-2,7,36,11*,1.4,90,12*
O=C(NCCCN1CCOCC1)c1cc(-c2ccc(O)cc2)on1,-5,-12,18,-2,1.9,98,·
CCS(=O)(=O)NCCNc1ccc([N+](=O)[O-])cc1,1,-7,-27,0,1.3,96,·
CC(=O)Nc1ccc(/C=N/Nc2nc3ccccc3s2)cc1,8,-20,·,13*,·,·,10*
Oc1ccc2oc3c(c2c1/C=N/n1cnnc1)CCCC3,1,-14,1,-2,0.85,100,·
Cc1cc(F)ccc1NC(=O)c1ccc(NS(=O)(=O)c2cc(C(C)(C)C)ccc2C)cc1,5,-25,3,13*,0.96,96,1
Cc1ccc(C#N)c(SCc2ccccc2F)n1,5,-11,·,11*,·,·,3
CCn1c(N2CCN(S(=O)(=O)c3ccc(Cl)cc3)CC2)nc2ccccc21,1,-1,-9,26*,0.71,81,0
CCN(CC)S(=O)(=O)c1ccc(NC(=O)c2ccc(Cl)nc2)cc1,3,·,·,5,·,·,·
O=C(O)CCC(=O)NCc1c(Cl)cccc1Sc1ccc(Cl)cc1,11,-18,·,0,·,·,·
CCC(C(=O)c1ccc2ncccc2c1)c1ccccc1 (centres undefined),3,-9,10,-1,1.1,95,·
CCN(CC)C(=O)c1sc2c(c1C)c(=O)n(-c1ccc(OC)cc1OC)c(=O)n2CC(=O)c1ccccc1,-5,-12,19,12*,1,99,-1
S=C(NCCc1ccccc1)Nc1ccc(Cl)cc1,1,5,25,-1,1.1,106,·
CCC(C)n1c(SCc2ccccc2)nc2ccsc2c1=O (centres undefined),-6,-5,14,0,0.83,100,·
Cc1nnc(SCC(=O)NCc2ccc(F)cc2)[nH]c1=O,-1,8,12,11*,0.98,102,2
CN(C)c1ccc(NC(=O)CCn2c(=S)oc3ccccc32)cc1,7,-5,106,11*,1.2,134*,2
O=C(O)C1CCN(C(=O)CSc2nc3ccccc3s2)CC1,5,2,18,1,0.86,97,·

# Bioassay records as filed in PubChem.
